What was measured:
K562 [1] = experiment: Induction of specific necrosis in human K562 cells after 24 hrs by annexin V-FITC/propidium iodide staining based flow cytometry; format: functional; parameters: concentration or dose not given beside the values
Outline: (§1)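 K562 cells treated 24 or 72 h, double-stained with Annexin V-FITC/PI and analysed by flow cytometry to give percentages of live, apoptotic and necrotic cells; apoptotic and necrotic responses expressed as specific apoptosis or specific necrosis (%).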

K562 [2] = experiment: Induction of apoptosis in human K562 cells assessed as cleaved PARP level after 72 hrs by Western blotting method (reference value: 18.36%); format: functional
Raji = experiment: Antiproliferative activity against human Raji cells after 72 hrs by MTT assay; format: functional, cell-based
Outline: (§2)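 Human tumour lines and MRC-5 foetal lung fibroblasts (normal-cell comparator) exposed to compounds for 72 h; viability read by standard MTT assay. IC50 taken as concentration inhibiting growth by 50% versus untreated control; means of three independent experiments, coefficients of variation under 10%.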

K562 [3] = experiment: Induction of cell cycle arrest in human K562 cells assessed as accumulation at G2/M phase after 24 hrs by propidium iodide staining-based flow cytometry (reference value: 14.29%); format: functional
Outline: (§3)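 Exponentially growing K562 cells treated 24 or 72 h; cells stained with propidium iodide and cell-cycle distribution (sub-G1, G0/G1, S, G2/M, %) measured by flow cytometry; untreated cells as control.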

K562 [4] = experiment: Induction of cell cycle arrest in human K562 cells assessed as accumulation at S phase after 72 hrs by propidium iodide staining-based flow cytometry (reference value: 35.73%); format: functional; outline: as §3
K562 [5] = experiment: Induction of specific necrosis in human K562 cells after 72 hrs by annexin V-FITC/propidium iodide staining based flow cytometry; format: functional; parameters: concentration or dose not given beside the values; outline: as §1
K562 [6] = experiment: Induction of apoptosis in human K562 cells assessed as Bcl2 protein level after 24 hrs by Western blotting method (reference value: 22.81%); format: functional
K562 [7] = experiment: Induction of apoptosis in human K562 cells assessed as cleaved PARP level after 24 hrs by Western blotting method (reference value: 36.17%); format: functional
K562 [8] = experiment: Induction of apoptosis in human K562 cells assessed as late apoptotic cells after 24 hrs by annexin V-FITC/propidium iodide staining based flow cytometry (reference value: 4.58%); format: functional; outline: as §1
K562 [9] = experiment: Induction of cell cycle arrest in human K562 cells assessed as accumulation at S phase after 24 hrs by propidium iodide staining-based flow cytometry (reference value: 48.38%); format: functional; outline: as §3
K562 [10] = experiment: Induction of apoptosis in human K562 cells assessed as necrotic cells after 72 hrs by annexin V-FITC/propidium iodide staining based flow cytometry (reference value: 7.23%); format: functional; outline: as §1
K562 [11] = experiment: Antiproliferative activity against human K562 cells after 72 hrs by MTT assay; format: functional, cell-based; outline: as §2
K562 [12] = experiment: Induction of apoptosis in human K562 cells assessed as necrotic cells after 24 hrs by annexin V-FITC/propidium iodide staining based flow cytometry (reference value: 1.50%); format: functional; outline: as §1
K562 [13] = experiment: Induction of cell cycle arrest in human K562 cells assessed as accumulation at G0/G1 phase after 24 hrs by propidium iodide staining-based flow cytometry (reference value: 36.28%); format: functional; outline: as §3
K562 [14] = experiment: Induction of specific apoptosis in human K562 cells after 24 hrs by annexin V-FITC/propidium iodide staining based flow cytometry; format: functional; parameters: concentration or dose not given beside the values; outline: as §1
[15] = Antiproliferative activity against human HL60 cells after 72 hrs by MTT assay; format: functional, cell-based, HL-60; outline: as §2
K562 [16] = experiment: Induction of apoptosis in human K562 cells assessed as caspase 3 level after 24 hrs by Western blotting method (reference value: 42.77%); format: functional
K562 [17] = experiment: Induction of apoptosis in human K562 cells assessed as late apoptotic cells after 72 hrs by annexin V-FITC/propidium iodide staining based flow cytometry (reference value: 5.24%); format: functional; outline: as §1
K562 [18] = experiment: Induction of apoptosis in human K562 cells assessed as early apoptotic cells after 24 hrs by annexin V-FITC/propidium iodide staining based flow cytometry (reference value: 8.09%); format: functional; outline: as §1
K562 [19] = experiment: Induction of apoptosis in human K562 cells assessed as Bax protein level after 72 hrs by Western blotting method (reference value: 32.81%); format: functional
K562 [20] = experiment: Induction of apoptosis in human K562 cells assessed as Bax protein level after 24 hrs by Western blotting method (reference value: 16.13%); format: functional
K562 [21] = experiment: Induction of apoptosis in human K562 cells assessed as living cells after 24 hrs by annexin V-FITC/propidium iodide staining based flow cytometry (reference value: 85.85%); format: functional; outline: as §1
K562 [22] = experiment: Induction of cell cycle arrest in human K562 cells assessed as accumulation at Sub-G1 phase after 24 hrs by propidium iodide staining-based flow cytometry (reference value: 1.05%); format: functional; outline: as §3
K562 [23] = experiment: Induction of cell cycle arrest in human K562 cells assessed as accumulation at G2/M phase after 72 hrs by propidium iodide staining-based flow cytometry (reference value: 15.31%); format: functional; outline: as §3
K562 [24] = experiment: Induction of cell cycle arrest in human K562 cells assessed as accumulation at Sub-G1 phase after 72 hrs by propidium iodide staining-based flow cytometry (reference value: 3.04%); format: functional; outline: as §3
K562 [25] = experiment: Induction of cell cycle arrest in human K562 cells assessed as accumulation at G0/G1 phase after 72 hrs by propidium iodide staining-based flow cytometry (reference value: 45.92%); format: functional; outline: as §3
K562 [26] = experiment: Induction of apoptosis in human K562 cells assessed as caspase 3 level after 72 hrs by Western blotting method (reference value: 17.05%); format: functional
K562 [27] = experiment: Induction of apoptosis in human K562 cells assessed as early apoptotic cells after 72 hrs by annexin V-FITC/propidium iodide staining based flow cytometry (reference value: 3.22%); format: functional; outline: as §1
K562 [28] = experiment: Induction of apoptosis in human K562 cells assessed as Bcl2 protein level after 72 hrs by Western blotting method (reference value: 7.90%); format: functional
HeLa = experiment: Antiproliferative activity against human HeLa cells after 72 hrs by MTT assay; format: functional, cell-based; outline: as §2
K562 [29] = experiment: Induction of specific apoptosis in human K562 cells after 72 hrs by annexin V-FITC/propidium iodide staining based flow cytometry; format: functional; parameters: concentration or dose not given beside the values; outline: as §1
K562 [30] = experiment: Induction of apoptosis in human K562 cells assessed as living cells after 72 hrs by annexin V-FITC/propidium iodide staining based flow cytometry (reference value: 84.31%); format: functional; outline: as §1
HT-29 = experiment: Antiproliferative activity against human HT-29 cells after 72 hrs by MTT assay; format: functional, cell-based; settings: HT-29, 72 h; outline: as §2
MRC5 = experiment: Cytotoxicity against human MRC5 cells after 72 hrs by MTT assay; format: cell-based; settings: MRC5, 72 h; outline: as §2
Jurkat = experiment: Antiproliferative activity against human Jurkat cells after 72 hrs by MTT assay; format: functional, cell-based; outline: as §2
MCF7 = experiment: Antiproliferative activity against human MCF7 cells after 72 hrs by MTT assay; format: functional, cell-based; settings: MCF7, 72 h; outline: as §2

Structure (SMILES) | Activity (K562 [1]) [%] | Activity (K562 [2]) [%] | Activity (K562 [3]) [%] | Activity (K562 [4]) [%] | Activity (K562 [5]) [%] | Activity (K562 [6]) [%] | Activity (K562 [7]) [%] | Activity (K562 [8]) [%] | Activity (K562 [9]) [%] | Activity (K562 [10]) [%] | Activity (K562 [12]) [%] | Activity (K562 [13]) [%] | Activity (K562 [14]) [%] | Activity (K562 [16]) [%] | Activity (K562 [17]) [%] | Activity (K562 [18]) [%] | Activity (K562 [19]) [%] | Activity (K562 [20]) [%] | Activity (K562 [21]) [%] | Activity (K562 [22]) [%] | also measured
Cl.NC(=O)c1csc([C@@H]2O[C@H](CO)[C@@H](O)[C@H]2N)n1 | 3.6 | 24.41 | 15.16 | 33.29 | 6.22 | 16.22 | 66.48 | 7.67 | 47.22 | 6.88 | 5.11 | 35.02 | 10.71 | 16.6 | 66.3 | 8.99 | 81.99 | 2.16 | 78.24 | 2.61 | IC50 (Raji; raji): 9.28 µM; IC50 (K562 [11]; k562): > 100 µM; IC50 ([15]; hl-60): 0.02 µM; Activity (K562 [23]): 11.26%; Activity (K562 [24]): 11.13%; Activity (K562 [25]): 44.32%; Activity (K562 [26]): 11.52%; Activity (K562 [27]): 22.33%; Activity (K562 [28]): 14.5%; IC50 (HeLa; hela): > 100 µM; Activity (K562 [29]): 30.26%; Activity (K562 [30]): 4.53%
[N-]=[N+]=N[C@@H]1[C@H](O)[C@@H](CO)O[C@H]1c1nc(C(N)=O)cs1 | -0.82 | 70.23 | 11.6 | 35.04 | 5.33 | 31.53 | 103.8 | 4.8 | 42.8 | 5.99 | 0.69 | 42.67 | 10.73 | 47.06 | 74.34 | 10.94 | 85.6 | 12.4 | 83.58 | 2.93 | IC50 (HT-29): > 100 µM; IC50 (MRC5): > 100 µM; IC50 (Raji; Homo sapiens, Raji, 72 h): > 100 µM; IC50 (K562 [11]; Homo sapiens, K562, 72 h): 0.31 µM; IC50 ([15]; Homo sapiens, HL-60, 72 h): > 100 µM; IC50 (Jurkat): > 100 µM; IC50 (MCF7): 0.004 µM; Activity (K562 [23]): 11.82%; Activity (K562 [24]): 10.9%; Activity (K562 [25]): 42.24%; Activity (K562 [26]): 34.23%; Activity (K562 [27]): 16.67%; Activity (K562 [28]): 17.3%; IC50 (HeLa; Homo sapiens, HeLa, 72 h): 4.08 µM; Activity (K562 [29]): 38.06%; Activity (K562 [30]): 3%
CC(=O)N[C@@H]1[C@H](O)[C@@H](CO)O[C@H]1c1nc(C(N)=O)cs1 | 5.88 | 33.66 | 8.21 | 31.42 | 24.55 | 63.4 | 95.59 | 12.48 | 45.03 | 25.03 | 7.39 | 43.07 | 12.6 | 90.45 | 62.01 | 5.03 | 98.81 | 18.43 | 75.11 | 3.71 | IC50 (HT-29): > 100 µM; IC50 (MRC5): 5.26 µM; IC50 (Raji; Homo sapiens, Raji, 72 h): 14.7 µM; IC50 (K562 [11]; Homo sapiens, K562, 72 h): > 100 µM; IC50 ([15]; Homo sapiens, HL-60, 72 h): > 100 µM; IC50 (Jurkat): > 100 µM; IC50 (MCF7): 3.92 µM; Activity (K562 [23]): 9.32%; Activity (K562 [24]): 11.17%; Activity (K562 [25]): 48.09%; Activity (K562 [26]): 93.75%; Activity (K562 [27]): 5.93%; Activity (K562 [28]): 37.09%; IC50 (HeLa; Homo sapiens, HeLa, 72 h): > 100 µM; Activity (K562 [29]): 43.6%; Activity (K562 [30]): 7.05%
COc1cccc(C(=O)N[C@@H]2[C@H](O)[C@@H](CO)O[C@H]2c2nc(C(N)=O)cs2)c1 | 3.68 | 37.39 | 9.41 | 34 | 10.33 | 47.76 | 111.75 | 8.67 | 46.71 | 10.82 | 5.19 | 39.45 | 11.88 | 104.69 | 69.98 | 8.16 | 89.53 | 4.66 | 77.99 | 4.44 | IC50 (HT-29): > 100 µM; IC50 (MRC5): > 100 µM; IC50 (Raji; Homo sapiens, Raji, 72 h): 6.29 µM; IC50 (K562 [11]; Homo sapiens, K562, 72 h): > 100 µM; IC50 ([15]; Homo sapiens, HL-60, 72 h): 2.69 µM; IC50 (Jurkat): 23.6 µM; IC50 (MCF7): 9.54 µM; Activity (K562 [23]): 12.04%; Activity (K562 [24]): 10.84%; Activity (K562 [25]): 43.13%; Activity (K562 [26]): 82.68%; Activity (K562 [27]): 16.45%; Activity (K562 [28]): 26.7%; IC50 (HeLa; Homo sapiens, HeLa, 72 h): > 100 µM; Activity (K562 [29]): 37.07%; Activity (K562 [30]): 2.76%
NC(=O)c1csc([C@@H]2O[C@H](CO)[C@@H](O)[C@H]2O)n1 [TIAZOFURIN] | 3.76 | 44.51 | 7.55 | 33.62 | 10.71 | 16.16 | 57.93 | 11.58 | 53.16 | 13.76 | 5.27 | 37.08 | -0.34 | 47.68 | 15.58 | 3.79 | 111.01 | 37.25 | 79.36 | 2.22 | IC50 (K562 [11]; Homo sapiens, K562, 72 h): 1.89 µM; IC50 ([15]; Homo sapiens, HL-60, 72 h): 0.19 µM; IC50 (MCF7): 1.78 µM; Activity (K562 [23]): 5.74%; Activity (K562 [24]): 24.99%; Activity (K562 [25]): 35.66%; Activity (K562 [26]): 15.38%; Activity (K562 [27]): 29.42%; Activity (K562 [28]): 27.2%; Activity (K562 [29]): 13.71%; Activity (K562 [30]): 41.24%

— ChEMBL document CHEMBL3774311, “Synthesis and in vitro antitumour activity of tiazofurin analogues with nitrogen functionalities at the C-2' position” (Eur J Med Chem, 2016)
